Results taken from PMC5987874 (The Journal of General Physiology, 2018).
Numbering of substitutions follows the chain as printed. Like-named read-outs stand apart in the source and are kept apart here.

Columns and labels:
Assay in all cases: Whole-cell voltage clamp, Zn^2+ modulation of GAQ gating
Format in all cases: cell-based
human Hv1 D112H = target: T1, human Hv1 D112H (Homo sapiens, UniProt Q96D96, D112H)
T1 sequence (Q96D96 1-273 D112H): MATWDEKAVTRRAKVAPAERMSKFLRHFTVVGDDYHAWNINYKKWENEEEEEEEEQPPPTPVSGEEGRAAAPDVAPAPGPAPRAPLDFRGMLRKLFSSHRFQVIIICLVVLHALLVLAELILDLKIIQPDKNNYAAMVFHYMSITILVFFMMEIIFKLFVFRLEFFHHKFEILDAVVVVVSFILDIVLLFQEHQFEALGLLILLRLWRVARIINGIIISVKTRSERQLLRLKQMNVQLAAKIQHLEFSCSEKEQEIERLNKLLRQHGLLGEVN
Summary of the method: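 Zn2+ effect was read from tail current, not end-of-step current. Whole-cell recording at ~21°C with pH 6.5 pipette and bath solutions (mM: ~80 TMA-MeSO3, 100 Bis-Tris, 8 HCl). ZnCl2 was diluted in bath solution and gravity-superfused, at least 2 min per change. Concentration–response was fitted to the Hill equation, with IC50 values from separate cells. ΔpIC50 was compared by unpaired Student's t test, P<0.05.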

human Hv1 E119H-H193A = target: T2, human Hv1 E119H-H193A (Homo sapiens, UniProt Q96D96, E119H/H193A)
T2 sequence (Q96D96 1-273 E119H/H193A): T1 sequence (Q96D96 1-273 D112H) with H112D, E119H, H193A
Summary of the method: (§1)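 Whole-cell patch clamp at ~21°C. Pipette and bath (mM): ~80 TMA-MeSO3, 100 Bis-Tris, 8 HCl, pH 6.5, 310–320 mOsm. ZnCl2 was diluted into bath solution and applied by gravity superfusion, at least 2 min per change. Test step voltage was set per construct from its V0.5. G_STEP = end-of-step current/(V−V_REV). Effect = 1 − G_Zn/G_control, fitted to the Hill equation. IC50 and nH are means ± SEM from separate cells. ΔpIC50 was tested by unpaired t test, P<0.05.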

human Hv1 D123H-H193A = target: T3, human Hv1 D123H-H193A (Homo sapiens, UniProt Q96D96, D123H/H193A)
T3 sequence (Q96D96 1-273 D123H/H193A): T1 sequence (Q96D96 1-273 D112H) with H112D, D123H, H193A
Summary of the method: as §1

human Hv1 D123H-H140A = target: T4, human Hv1 D123H-H140A (Homo sapiens, UniProt Q96D96, D123H/H140A)
T4 sequence (Q96D96 1-273 D123H/H140A): T1 sequence (Q96D96 1-273 D112H) with H112D, D123H, H140A
Summary of the method: as §1

[1] = target: T5, human Hv1 E153A (E^2.53A) (Homo sapiens, UniProt Q96D96, E153A)
T5 sequence (Q96D96 1-273 E153A): T1 sequence (Q96D96 1-273 D112H) with H112D, E153A
Summary of the method: as §1

[2] = target: T6, human Hv1 D123H (D^1.62H) (Homo sapiens, UniProt Q96D96, D123H)
T6 sequence (Q96D96 1-273 D123H): T1 sequence (Q96D96 1-273 D112H) with H112D, D123H
Summary of the method: as §1

[3] = VSTEP 80 mV, calculated as log (IC50)
[4] = read-out: IC50, fit of the mean data to a Hill function, Fig. 4B
[5] = read-out: Mean IC50 @ VSTEP, VSTEP 80 mV, pH 6.5, mean of fits in separate cells

With `[Cl-].[Cl-].[Zn+2]` [Zn^2+, ZnCl2] as the compound, how does the “Mean ΔpIC50 = (pIC50_1 - pIC50_2)” value (human Hv1 D112H; D112H vs WT) read?
The value was −2.1.

And the Hill value (human Hv1 D112H; VSTEP 130 mV, determined from tail current)?
Its Hill value is 0.56.

What about the pIC50 (human Hv1 D112H; VSTEP 130 mV, determined from tail current, calculated as log (IC50)) of the same compound?
The pIC50 was −2.96.

And the IC50 (human Hv1 D112H; read-out: Mean IC50 @ VSTEP, VSTEP 130 mV, pH 6.5, determined from tail current)?
The IC50 was 1.14 mM.

What about the “Mean ΔpIC50 = (pIC50_1 - pIC50_2)” value (human Hv1 E119H-H193A; E119H-H193A vs H193A) of the same compound?
The value was 1.38.

What about the “nH, fit of the mean data to a Hill function” value (from here on “nH, fit of the mean data”) (human Hv1 E119H-H193A; Fig. 4A) of the same compound?
The value was 0.7.

What about the Hill value (human Hv1 E119H-H193A; VSTEP 100 mV) of the same compound?
The Hill value was 0.86.

What about the pIC50 (human Hv1 E119H-H193A; VSTEP 100 mV, calculated as log (IC50)) of the same compound?
The pIC50 was 5.45.

What about the IC50 (human Hv1 E119H-H193A; read-out: IC50, fit of the mean data to a Hill function, Fig. 4A) of the same compound?
Its IC50 is 4.2 µM.

And the “Mean ΔpIC50 = (pIC50_1 - pIC50_2)” value (human Hv1 D123H-H193A; D123H-H193A vs H193A)?
Its value is 0.47.

And the “nH, fit of the mean data” value (human Hv1 D123H-H193A; Fig. 4B)?
The value was 0.9.

And the Hill value (human Hv1 D123H-H193A; VSTEP 80 mV)?
The Hill value was 1.06.

What about the pIC50 (human Hv1 D123H-H193A; [3]) of the same compound?
The pIC50 was −4.54.

And the IC50 (human Hv1 D123H-H193A; [4])?
The IC50 was 28.6 µM.

What about the IC50 (human Hv1 D123H-H193A; [5]) of the same compound?
Its IC50 is 36 µM.

And the “Mean ΔpIC50 = (pIC50_1 - pIC50_2)” value (human Hv1 D123H-H140A; D123H-H140A vs H140A)?
Its value is 0.36.

What about the “nH, fit of the mean data” value (human Hv1 D123H-H140A; Fig. 4B) of the same compound?
Its value is 0.5.

And the Hill value (human Hv1 D123H-H140A; VSTEP 80 mV)?
The Hill value was 0.58.

What about the pIC50 (human Hv1 D123H-H140A; [3]) of the same compound?
Its pIC50 is −4.78.

And the IC50 (human Hv1 D123H-H140A; [4])?
Its IC50 is 20.5 µM.

And the IC50 (human Hv1 D123H-H140A; [5])?
Its IC50 is 18 µM.

What about the “Mean ΔpIC50 = (pIC50_1 - pIC50_2)” value ([1]; E153A vs WT) of the same compound?
The value was −1.29.

What about the Hill value ([1]; VSTEP 40 mV) of the same compound?
The Hill value was 0.87.

What about the pIC50 ([1]; VSTEP 40 mV, calculated as log (IC50)) of the same compound?
The pIC50 was −3.77.

What about the IC50 ([1]; read-out: Mean IC50 @ VSTEP, VSTEP 40 mV, pH 6.5, mean of fits in separate cells) of the same compound?
Its IC50 is 241 µM.

And the “Mean ΔpIC50 = (pIC50_1 - pIC50_2)” value ([2]; D123H vs WT)?
Its value is 0.11.

And the “nH, fit of the mean data” value ([2]; Fig. 4B)?
The value was 0.8.

What about the Hill value ([2]; VSTEP 80 mV) of the same compound?
The Hill value was 0.95.

What about the pIC50 [2, 3] of the same compound?
The pIC50 was 5.56.

What about the IC50 [2, 4] of the same compound?
The IC50 was 2.5 µM.

What about the IC50 [2, 5] of the same compound?
Its IC50 is 4.3 µM.
